pIC50: −log10 of the molar value. Calls of active or inactive are those of the source. The calls are words filed in the database; no cut-off is given here.
Legend:
[1] = target: T1, Nuclear factor erythroid 2-related factor 2 (Homo sapiens) (UniProt Q16236); assay: Activation of Nrf2 (unknown origin) expressed in CHO-ARE luc cells at 10 to 30 uM after 18 hrs by luciferase reporter gene assay; type: cell-based
T1 sequence (whole entry): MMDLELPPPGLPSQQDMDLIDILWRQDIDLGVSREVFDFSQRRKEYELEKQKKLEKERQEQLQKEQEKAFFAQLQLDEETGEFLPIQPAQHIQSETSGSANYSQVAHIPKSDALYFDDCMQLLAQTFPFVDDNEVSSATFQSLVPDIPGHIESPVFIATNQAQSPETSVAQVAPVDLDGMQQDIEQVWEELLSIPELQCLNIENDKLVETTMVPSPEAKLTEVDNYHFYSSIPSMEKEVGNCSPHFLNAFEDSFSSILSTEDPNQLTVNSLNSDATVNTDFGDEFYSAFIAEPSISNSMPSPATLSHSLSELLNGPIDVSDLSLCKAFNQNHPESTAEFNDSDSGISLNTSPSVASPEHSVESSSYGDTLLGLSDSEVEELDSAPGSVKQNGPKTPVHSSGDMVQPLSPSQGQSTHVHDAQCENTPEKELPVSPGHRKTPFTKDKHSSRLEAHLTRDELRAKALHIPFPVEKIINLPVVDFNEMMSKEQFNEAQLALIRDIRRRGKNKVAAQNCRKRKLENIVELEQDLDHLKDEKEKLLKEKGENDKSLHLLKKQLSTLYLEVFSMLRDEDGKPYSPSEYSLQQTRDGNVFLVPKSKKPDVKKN
In short: (§1)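 CHO-ARE-Luc cells, kept in DMEM with 10% FCS, 2 mM glutamine and 4 μg/mL puromycin, were exposed to test agents for 18 h. 0.1% DMSO served as vehicle and 100 nM CDDO-IM as positive control. Luciferase was normalized to cell count (Cell Tracker Green CMFDA) and expressed as fold of DMSO control. Three independent experiments, means + SD. CD = concentration doubling the vehicle response.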

HEK293 = assay: Inhibition of NF-kappaB (unknown origin) expressed in HEK293 cells co-expressing luc gene at 30 uM after 30 mins by luciferase reporter gene assay; type: cell-based; conditions: Homo sapiens
In short: (§2)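 HEK293/NF-κB-luc cells were stained 1 h with 2 μM Cell Tracker Green CMFDA, seeded at 4×10⁴ cells/well overnight, and pretreated 30 min with compound, 0.1% DMSO, or 5 μM parthenolide (positive control). They were then stimulated with 2 ng/mL TNF-α for 4 h and lysed; luminescence (NF-κB) and fluorescence (cell count) were read. n = 3.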

[2] = target: T1, Nuclear factor erythroid 2-related factor 2 (Homo sapiens); assay: Activation of Nrf2 (unknown origin) expressed in CHO-ARE-Luc cells after 18 hrs by luciferase reporter gene assay; type: cell-based; in short: as §1
[3] = target: T2, Nuclear factor erythroid 2-related factor 2 (Mus musculus) (UniProt Q60795); assay: Activation of Nrf2 in mouse Nrf2 deficient embryonic fibroblasts assessed as induction of HO-1expression at 10 uM after 18 hrs by immunoblotting analysis
T2 sequence (whole entry): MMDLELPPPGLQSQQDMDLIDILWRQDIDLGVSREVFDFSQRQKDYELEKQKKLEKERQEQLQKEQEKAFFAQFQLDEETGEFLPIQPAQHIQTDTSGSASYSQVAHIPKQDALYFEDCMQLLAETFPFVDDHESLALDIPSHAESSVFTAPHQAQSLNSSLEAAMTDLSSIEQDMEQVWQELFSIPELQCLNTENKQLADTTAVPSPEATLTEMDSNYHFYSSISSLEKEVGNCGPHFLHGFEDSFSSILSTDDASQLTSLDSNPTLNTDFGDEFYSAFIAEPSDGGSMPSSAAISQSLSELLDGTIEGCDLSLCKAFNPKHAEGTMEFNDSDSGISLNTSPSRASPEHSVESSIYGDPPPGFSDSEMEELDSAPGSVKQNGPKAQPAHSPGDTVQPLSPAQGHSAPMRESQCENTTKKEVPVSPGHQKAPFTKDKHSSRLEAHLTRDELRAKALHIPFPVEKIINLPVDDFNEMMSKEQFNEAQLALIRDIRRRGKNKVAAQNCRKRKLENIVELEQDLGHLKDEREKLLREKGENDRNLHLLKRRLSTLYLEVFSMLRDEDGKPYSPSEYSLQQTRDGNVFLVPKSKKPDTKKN
In short: (§3)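 MEF (WT and isogenic Nrf2−/−) or VSMC were seeded at (3–4) × 10⁵ cells/well and treated next day with 0.1% DMSO or compound for 18 h. Total lysates were run on SDS-PAGE and immunoblotted for HO-1, with actin as loading control. HO-1/actin by densitometry relative to vehicle (set at 1). Three independent experiments.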

VSMC [4] = assay: Antiproliferative activity against human VSMC assessed as inhibition of PDGF-induced cell proliferation at 5 uM incubated for 30 mins prior to PDGF challenge measured after 48 hrs by resazurin-mediated fluorescence assay in presence of protoporphyrin 9; type: functional
In short: (§4)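 Quiescent (serum-starved) VSMC were pretreated 30 min with 0.1% DMSO, compound, or 10 μM tin protoporphyrin IX (HO-1 inhibitor) as indicated, then stimulated 48 h with 20 ng/mL PDGF. After a PBS wash, cells were given 10 μg/mL resazurin in serum-free medium for 45 min; resorufin fluorescence read at ex 535/em 590 nm. Three independent experiments.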

[5] = Cytotoxicity against human VSMC at 2 to 5 uM after 48 hrs by LDH assay
In short: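 Quiescent VSMC were treated with compound for 48 h. LDH release, measured with a nonradioactive CytoTox kit, was taken as readout of membrane integrity. Three independent experiments, 0.1% DMSO vehicle.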

VSMC [6] = assay: Antiproliferative activity against human VSMC assessed as inhibition of PDGF-induced cell proliferation at 2 to 5 uM incubated for 30 mins prior to PDGF challenge measured after 48 hrs by resazurin-mediated fluorescence assay; type: functional; in short: as §4
[7] = target: T1, Nuclear factor erythroid 2-related factor 2 (Homo sapiens); assay: Activation of Nrf2 in human VSMC assessed as induction of HO-1 expression at 3 uM after 18 hrs by immunoblotting analysis; in short: as §3
[8] = target: T2, Nuclear factor erythroid 2-related factor 2 (Mus musculus); assay: Activation of Nrf2 in wild type mouse embryonic fibroblasts assessed as induction of HO-1expression after 18 hrs by immunoblotting analysis; in short: as §3
[9] = Inhibition of NF-kappaB (unknown origin) expressed in HEK293 cells co-expressing luc gene after 30 mins by luciferase reporter gene assay; type: cell-based; conditions: Homo sapiens, HEK293, 0.5 h; in short: as §2
[10] = target: T1, Nuclear factor erythroid 2-related factor 2 (Homo sapiens); assay: Activation of Nrf2 (unknown origin) expressed in CHO-ARE-Luc cells after 18 hrs by luciferase reporter gene assay in presence of GSH; type: cell-based
In short: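 ARE-luciferase assay in CHO-ARE-Luc cells with the medium supplemented with 2 mM glutathione before compound addition. Luciferase read 18 h later, normalized to cell count and given as fold of 0.1% DMSO control. CDDO-IM 100 nM as positive control. Three independent experiments.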

[11] = target: T1, Nuclear factor erythroid 2-related factor 2 (Homo sapiens); assay: Activation of Nrf2 (unknown origin) expressed in CHO-ARE luc cells at 5.2 uM after 18 hrs by luciferase reporter gene assay relative to vehicle-treated control; type: cell-based; in short: as §1
[12] = target: T1, Nuclear factor erythroid 2-related factor 2 (Homo sapiens); assay: Activation of Nrf2 (unknown origin) expressed in CHO-ARE luc cells at 10 uM after 18 hrs by luciferase reporter gene assay; type: cell-based; in short: as §1

SMILES: COc1ccc(-c2oc3cc(O)c(OC)c(O)c3c(=O)c2O)cc1
- Activity [1]: inactive

SMILES: COc1ccc([C@@H]2CC(=O)c3c(cc(OC)c(OC)c3O)O2)cc1OC
- Activity [1]: inactive

SMILES: CC/C=C\CC1C(=O)C=C/C1=C\CCCCCCC(=O)O (stereo not drawn)
- inhibition (HEK293): Active

SMILES: COc1ccc([C@@H]2CC(=O)c3c(cc(O)c(OC)c3O)O2)cc1O
- Activity [1]: inactive

SMILES: COc1ccc(-c2oc3cc(O)cc(O)c3c(=O)c2O)cc1
- Activity [1]: inactive

SMILES: CCCCC/C=C/C=C1/C(=O)C=C[C@@H]1C/C=C\CCCC(=O)O
- Activity [2]: Dose-dependent effect

SMILES: COc1cc(O)c2c(=O)c(O)c(-c3ccc(OC)c(O)c3)oc2c1
- Activity [1]: inactive

SMILES: O=C1C[C@@H](c2ccc(O)cc2)Oc2cc(O)cc(O)c21
- Activity [1]: inactive

SMILES: CC/C=C\CC1C(=O)C=C/C1=C/CCCCCCC(=O)O (stereo not drawn)
- inhibition (HEK293): Active

SMILES: COc1ccc(-c2cc(=O)c3c(OC)c(OC)c(OC)cc3o2)cc1
- Activity [1]: inactive

SMILES: CC/C=C\C=C1\C(=O)C=C[C@@H]1CCCCCCCC(=O)O
- Activity [3]: Active
- Activity (VSMC [4]): inactive
- Activity [5]: Non-toxic
- inhibition (VSMC [6]): Active
- Activity [7]: Active
- Activity [8]: Dose-dependent effect
- pIC50 [9]: 5.16
- Activity [10]: inactive
- fold change (FC) [11]: 2
- Activity [12]: Active

SMILES: COc1ccc(-c2cc(=O)c3c(O)c(OC)c(OC)cc3o2)cc1
- Activity [1]: inactive

SMILES: COc1ccc(-c2cc(=O)c3c(O)c(OC)c(O)cc3o2)cc1
- Activity [1]: inactive

SMILES: COc1cc(O)c2c(c1)O[C@H](c1ccc(O)cc1)[C@@H](O)C2=O
- Activity [1]: inactive

SMILES: CC/C=C\C[C@H]1C(=O)C=C[C@@H]1CCCCCCCC(=O)O
- inhibition (HEK293): Active

SMILES: COc1ccc([C@@H]2CC(=O)c3c(O)cc(O)cc3O2)cc1O
- Activity [1]: inactive

SMILES: COc1ccc(-c2cc(=O)c3c(O)cc(O)cc3o2)cc1
- Activity [1]: inactive

SMILES: CC/C=C\C=C1/C(=O)C=C[C@@H]1CCCCCCCC(=O)O
- inhibition (HEK293): Active

SMILES: O=c1c(O)c(-c2ccc(O)cc2)oc2cc(O)cc(O)c12
- Activity [1]: inactive

Source: ChEMBL document CHEMBL3120063, “Identification of chromomoric acid C-I as an Nrf2 activator in Chromolaena odorata” (J Nat Prod, 2014)
